EBI2 block = EBI2 receptor antagonists, beta-arrestin recruitment, primary screen, cell-based, luminescence, 7a,25-OHC stimulation, uHTS; 7a,25-OHC stimulated; inhibition, % at 5 µM; 360,000 compounds, 0.81% hits; in the data active means inhibition above about 38%;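 further: enzyme fragment complementation signal reports receptor beta-arrestin coupling in cells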
GAA850 FXN act = FXN promoter activators, primary screen, cell-based, luciferase luminescence, HEK293 lucGAA850. HEK293 lucGAA850 FXN promoter luciferase reporter, 24 h; percent of 10 µM SAHA response. activation, % at 6 µM. 360,000 compounds, 0.56% hits. AID 540364, 2011;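 active means activation above the average of all compounds screened plus 3 SD, cutoff fixed separately per campaign, cut at about 7.5% in these data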
APJ agonist = agonists of human apelin receptor APJ, primary screen, CHO-K1 cells, PathHunter beta-arrestin, luminescence. P35414. 330,000 compounds, 0.11% hits. AID 2520, 2010. activation, % at 20 µM. 0% DMSO wells, 100% apelin;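 active means activation more than six SD over the plate average, tested at 20 µM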
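Assay system: engineered CHO-K1 APJ arrestin reporter cells; Amount: 1000 CHO-K1 reporter cells seeded per well; Dosing: one dose, 20 µM compound, 1% DMSO; Times: compound stimulation 90 min at 25 °C, detection 60 min; Measured by: luminescent beta-gal fragment complementation, chemiluminescent substrate; Read-out: APJ–arrestin association signal; Controls: DMSO vs Apelin-13 10 nM.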
CXCR6 block = CXCR6 receptor inhibitors, primary screen, cell-based, beta-arrestin, luminescence, CHO-K1 PathHunter, 1536-well. inhibition, % at 20 µM. C-X-C chemokine receptor type 6 (Homo sapiens), O00574. AID 602244, 2012. 360,000 compounds, 0.36% hits; in the data active means inhibition above about 34%, passing the limit was not always enough;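 further: antagonist mode with CXCL16 agonist at 10 nM final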
CCR6 antag = CCR6 receptor antagonists, primary screen, cell-based, CHO-K1, luminescence, beta-arrestin, uHTS. CHO-K1 CCR6 PathHunter beta-arrestin, CCL20-stimulated. 340,000 compounds, 0.49% hits. C-C chemokine receptor type 6 (Homo sapiens), P51684. inhibition, % at 20 µM. AID 493098, 2011;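 active means compounds whose inhibition of the agonist-driven luminescence signal at 20 µM reaches about 50%, limit read from the data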;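 further: cells stimulated with CCL20 at 14 nM final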
Target sequence (P51684 whole entry, looked up): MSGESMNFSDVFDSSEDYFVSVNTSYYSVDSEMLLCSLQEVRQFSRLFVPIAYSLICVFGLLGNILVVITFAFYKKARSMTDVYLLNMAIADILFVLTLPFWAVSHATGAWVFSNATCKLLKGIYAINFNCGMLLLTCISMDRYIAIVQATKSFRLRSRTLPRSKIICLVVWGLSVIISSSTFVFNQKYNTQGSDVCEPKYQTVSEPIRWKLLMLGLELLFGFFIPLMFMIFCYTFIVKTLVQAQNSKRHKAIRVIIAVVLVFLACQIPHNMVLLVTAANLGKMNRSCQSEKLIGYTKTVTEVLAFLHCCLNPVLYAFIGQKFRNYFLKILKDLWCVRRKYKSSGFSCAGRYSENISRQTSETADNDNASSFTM
APJ antagonist = antagonists of human apelin receptor APJ, primary screen, CHO-K1 cells, beta-arrestin complementation, luminescence; P35414; inhibition, % at 20 µM; 330,000 compounds, 0.32% hits; AID 2521, 2010;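 active means inhibition above about 40% at 20 µM, limit read from the data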;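 further: cells challenged with 10 nM apelin-13 agonist together with compound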
EBI2 conf = EBI2 antagonist hit retest, beta-arrestin, confirmation, cell-based, single concentration, luminescence, 7a,25-OHC stimulation. shares compounds with EBI2 block. 7a,25-OHC antagonism. inhibition, % at 5 µM. 2,400 compounds, 29% hits. AID 651997, 2013;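 active means inhibition of at least 50%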
EBI2 ag = EBI2 agonist activity of antagonist hits, confirmation, counter-screen for EBI2 antagonist project, cell-based, single concentration, agonist mode, luminescence; shares compounds with EBI2 block; EBI2-expressing cells, 60 min; 0% vehicle, 100% 7α,25-dihydroxycholesterol control; activation, % at 5 µM; 2,400 tested, under 10 active; AID 652000, 2013;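 active means activation of at least 50%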
bGal cs = E. coli beta-galactosidase enzyme inhibition, confirmation, counter-screen for EBI2 antagonist project, biochemical, luminescence, single concentration; shares compounds with EBI2 block; purified beta-galactosidase, luminescent Galacton Star, 15 min; inhibition, % at 5 µM; 2,400 compounds, 1% hits;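 active means replicate-average signal at least 3 plate SD below neutral wells, shown as high inhibition, flagging enzyme-inhibiting false positives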;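 further: higher means stronger loss of beta-gal luminescence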
Hits are given with their value. The list is not random: actives were taken first. Their share in the collection is about 2%.

What do the screens show for `O=CN1CCN(C(=O)c2cc3cc(Cl)ccc3[nH]2)CC1`?
EBI2 block: 58.7; GAA850 FXN act: inactive; APJ agonist: inactive; CXCR6 block: inactive; CCR6 antag: inactive; APJ antagonist: inactive; EBI2 conf: inactive; EBI2 ag: inactive; bGal cs: inactive

How did COc1ccc(N(CC(=O)NCCSCc2ccc(C)cc2)S(=O)(=O)c2ccccc2)cc1 do in these assays?
EBI2 block: 73.0; GAA850 FXN act: inactive; APJ agonist: inactive; CXCR6 block: inactive; CCR6 antag: inactive; APJ antagonist: inactive; EBI2 conf: inactive; EBI2 ag: inactive; bGal cs: inactive

How did COc1ccc(CN(C(=O)/C=C/C(=O)c2ccc(OC)cc2O)C(C(=O)NC2CCCCC2)c2ccncc2)cc1 (centres undefined) do in these assays?
EBI2 block: inactive; GAA850 FXN act: inactive; APJ agonist: inactive; CXCR6 block: inactive; CCR6 antag: inactive; APJ antagonist: inactive

Results for COc1ccccc1-c1ccc2c(c1)C(C)(Cc1ccc(OC(F)(F)F)cc1)C(=O)N2 (centres undefined) ?
EBI2 block: inactive; GAA850 FXN act: inactive; CXCR6 block: inactive

Results for CC1NC(=O)c2cccnc2-n2c1nc1ccccc1c2=O (centres undefined) ?
EBI2 block: inactive; GAA850 FXN act: inactive; CXCR6 block: inactive

How did CC(=O)c1cccc(NC(=O)C2Cc3c(-c4ccc5c(c4)OCO5)ccnc3O2)c1 (centres undefined) do in these assays?
EBI2 block: inactive; GAA850 FXN act: inactive; CXCR6 block: inactive

What do the screens show for `COc1cccc(SCC2(O)CCN(C(=O)c3ccc(Cl)cc3)CC2)c1`?
EBI2 block: 55.2; GAA850 FXN act: inactive; APJ agonist: inactive; CXCR6 block: inactive; CCR6 antag: inactive; APJ antagonist: inactive; EBI2 conf: inactive; EBI2 ag: inactive; bGal cs: inactive

How did COc1ccc(NC(=O)c2ccc(COCC(F)(F)C(F)F)cc2)cc1 do in these assays?
EBI2 block: 44.3; GAA850 FXN act: inactive; APJ agonist: inactive; CXCR6 block: inactive; CCR6 antag: inactive; APJ antagonist: inactive; EBI2 conf: inactive; EBI2 ag: inactive; bGal cs: inactive

What do the screens show for `Cc1ccc(NC(=O)C2=CCN(S(=O)(=O)c3ccc(F)cc3)CC2)cc1`?
EBI2 block: 47.1; GAA850 FXN act: inactive; APJ agonist: inactive; CXCR6 block: inactive; CCR6 antag: inactive; APJ antagonist: inactive; EBI2 conf: inactive; EBI2 ag: inactive; bGal cs: inactive

What do the screens show for `CCCCCCN1C[C@H](n2cc(-c3ccc(F)cc3)nn2)[C@@H](O)C[C@@H]1c1ccc(Cl)cc1`?
EBI2 block: inactive; GAA850 FXN act: inactive; CXCR6 block: inactive

How did N#Cc1nc(COc2ccccc2)oc1N1CCC(Cc2ccccc2)CC1 do in these assays?
EBI2 block: 70.4; GAA850 FXN act: inactive; APJ agonist: inactive; CXCR6 block: inactive; CCR6 antag: inactive; APJ antagonist: inactive; EBI2 conf: inactive; EBI2 ag: inactive; bGal cs: inactive

How did COc1cc2sc3cc(NCc4ccc5c(c4)OCO5)ccc3c(=O)c2cc1OC do in these assays?
EBI2 block: inactive; GAA850 FXN act: inactive; APJ agonist: inactive; CXCR6 block: inactive; CCR6 antag: inactive; APJ antagonist: inactive

Results for COc1cccc(-c2cc(C(=O)N3CCN(S(=O)(=O)c4ccccc4)CC3)[nH]n2)c1 ?
EBI2 block: inactive; GAA850 FXN act: inactive; APJ agonist: inactive; CXCR6 block: inactive; CCR6 antag: inactive; APJ antagonist: inactive

Results for COc1ccc2c(c1)c(=O)oc1c(C)c(OCc3ccc(C(=O)O)cc3)ccc12 ?
EBI2 block: inactive; GAA850 FXN act: inactive; CXCR6 block: inactive; CCR6 antag: inactive

How did CC(C)(C)c1nnc(N/N=C/c2ccccc2)n(N)c1=O do in these assays?
EBI2 block: 77; GAA850 FXN act: inactive; APJ agonist: inactive; CXCR6 block: inactive; CCR6 antag: inactive; APJ antagonist: inactive; EBI2 conf: inactive; EBI2 ag: inactive; bGal cs: inactive

What do the screens show for `COc1ccc(OCCNC(=O)c2ccc3nc(C)c(N(C)Cc4ccc(NC(C)=O)cc4)n3c2)cc1`?
EBI2 block: 55.1; GAA850 FXN act: inactive; CXCR6 block: inactive; EBI2 conf: inactive; EBI2 ag: inactive; bGal cs: inactive

What do the screens show for `CCOC(=O)N1CCN(S(=O)(=O)/C=C/c2ccccc2)CC1`?
EBI2 block: inactive; GAA850 FXN act: inactive; APJ agonist: inactive; CXCR6 block: inactive; CCR6 antag: inactive; APJ antagonist: inactive

What do the screens show for `COc1ccc(CN2CCN(Cc3ccc4cc(F)ccc4n3)CC2CCO)c(C)c1C` (centres undefined)?
EBI2 block: inactive; GAA850 FXN act: inactive; APJ agonist: inactive; CXCR6 block: inactive; CCR6 antag: inactive; APJ antagonist: inactive

Results for Cc1ccc(C)c(S(=O)(=O)N2CCN(C(=O)CCC(=O)c3cc(C)sc3C)CC2)c1 ?
EBI2 block: 78.2; GAA850 FXN act: inactive; APJ agonist: inactive; CXCR6 block: inactive; CCR6 antag: inactive; APJ antagonist: inactive; EBI2 conf: 50.8; EBI2 ag: inactive; bGal cs: inactive

Results for Cc1ccccc1OCC(=O)O/N=C(\N)c1ccncc1 ?
EBI2 block: inactive; GAA850 FXN act: inactive; APJ agonist: inactive; CXCR6 block: inactive; CCR6 antag: inactive; APJ antagonist: inactive

How did O=C(c1ccc(Br)cc1)N1CCC(C(=O)N2CCN(Cc3ccccc3)CC2)CC1 do in these assays?
EBI2 block: 63.1; GAA850 FXN act: inactive; APJ agonist: inactive; CXCR6 block: inactive; CCR6 antag: inactive; APJ antagonist: inactive; EBI2 conf: inactive; EBI2 ag: inactive; bGal cs: inactive

How did CN1CCN(C(=O)/C=C\c2ccc(Cl)cc2)CC1 do in these assays?
EBI2 block: 88.5; GAA850 FXN act: inactive; APJ agonist: inactive; CXCR6 block: inactive; CCR6 antag: inactive; APJ antagonist: inactive; EBI2 conf: 66.2; EBI2 ag: inactive; bGal cs: inactive

Bioassay records (PubChem BioAssay)
